Where “and” joins values, the source holds several entries; their conditions need not be identical. Identical values can stand only once. Entries after “also recorded” stand apart in the source; their conditions may differ.
Columns and labels:
[1] = system: Beta-secretase; settings: cited from earlier work
[2] = target: human pol δ (Homo sapiens, UniProt P28340); test: Pol assay, human pol δ; type: biochemical
Method in brief: (§1)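 Test compound was dissolved in DMSO and sonicated 30 s. It was preincubated with enzyme (0.05 unit final) in 50 mM Tris-HCl pH 7.5, 1 mM DTT, 50% glycerol and 0.1 mM EDTA at 0 °C for 10 min. This was added to each enzyme's standard reaction mix with poly(dA)/oligo(dT)18 (A/T = 2/1) template-primer and dTTP substrate, then incubated at 37 °C for 60 min. Activity is given as % of inhibitor-free control.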

[3] = target: T4 polynucleotide kinase (Enterobacteria phage T4, UniProt P06855); test: T4 polynucleotide kinase assay; type: biochemical; settings: highest tested concentration 1 μM, supplemental Fig. S1B
[4] = target: human topoisomerase II (Homo sapiens, UniProt P11388); test: DNA topoisomerase II assay; type: biochemical; settings: highest tested concentration 1 μM, supplemental Fig. S1B
Method in brief: (§2)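 Topoisomerases I and II were purified from human placenta, and DNase I came from bovine pancreas. Each activity was measured in a standard assay following the supplier's specifications.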

[5] = target: Taq pol (Thermus aquaticus, UniProt P19821); test: Pol assay, Taq pol; type: biochemical; settings: supplemental Fig. S1A
Method in brief: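 Taq polymerase used poly(dA)/oligo(dT)18 (A/T = 2/1) template-primer and dTTP substrate. Test compound in sonicated DMSO was preincubated with enzyme (0.05 unit final) in 50 mM Tris-HCl pH 7.5, 1 mM DTT, 50% glycerol and 0.1 mM EDTA at 0 °C for 10 min. The mixture was then added to standard reaction mix and incubated at 74 °C for 60 min. Activity is given as % of untreated control.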

[6] = target: Angiotensin converting enzyme; settings: read-out: IC50, Angiotensin converting enzyme; cited from earlier work
[7] = target: del-1 pol λ (133–575) (Homo sapiens, UniProt Q9UGP5); test: Pol assay, del-1 pol λ mutant; type: biochemical; settings: dose-response, Fig. 4B
Method in brief: as §1

[8] = target: Klenow fragment of E. coli pol I (Escherichia coli, UniProt P00582); test: Pol assay, Klenow fragment of E. coli pol I; type: biochemical; settings: supplemental Fig. S1A
Method in brief: as §1

[9] = target: human pol λ (full-length, residues 1–575) (Homo sapiens, UniProt Q9UGP5); test: Pol assay, full-length human pol λ; type: biochemical; settings: 100 and 1,000 nM PGG, Fig. 1C
Method in brief: as §1

[10] = target: mouse pol ι (Mus musculus, UniProt Q6R3M4); test: Pol assay, mouse pol ι; type: biochemical
Method in brief: as §1

[11] = target: human topoisomerase I (Homo sapiens, UniProt P11387); test: DNA topoisomerase I assay; type: biochemical; settings: highest tested concentration 1 μM, supplemental Fig. S1B
Method in brief: as §2

[12] = target: Xanthine oxidase; settings: read-out: IC50, Xanthine oxidase; cited from earlier work
[13] = target: human pol η (Homo sapiens, UniProt Q9Y253); test: Pol assay, human pol η; type: biochemical
Method in brief: as §1

[14] = target: T1, calf pol α (Bos taurus, UniProt A0AAA9TD94); test: Pol assay, calf pol α; type: biochemical; settings: for Ki: pol α, Dixon plot
T1 sequence (A0AAA9TD94 1-1441): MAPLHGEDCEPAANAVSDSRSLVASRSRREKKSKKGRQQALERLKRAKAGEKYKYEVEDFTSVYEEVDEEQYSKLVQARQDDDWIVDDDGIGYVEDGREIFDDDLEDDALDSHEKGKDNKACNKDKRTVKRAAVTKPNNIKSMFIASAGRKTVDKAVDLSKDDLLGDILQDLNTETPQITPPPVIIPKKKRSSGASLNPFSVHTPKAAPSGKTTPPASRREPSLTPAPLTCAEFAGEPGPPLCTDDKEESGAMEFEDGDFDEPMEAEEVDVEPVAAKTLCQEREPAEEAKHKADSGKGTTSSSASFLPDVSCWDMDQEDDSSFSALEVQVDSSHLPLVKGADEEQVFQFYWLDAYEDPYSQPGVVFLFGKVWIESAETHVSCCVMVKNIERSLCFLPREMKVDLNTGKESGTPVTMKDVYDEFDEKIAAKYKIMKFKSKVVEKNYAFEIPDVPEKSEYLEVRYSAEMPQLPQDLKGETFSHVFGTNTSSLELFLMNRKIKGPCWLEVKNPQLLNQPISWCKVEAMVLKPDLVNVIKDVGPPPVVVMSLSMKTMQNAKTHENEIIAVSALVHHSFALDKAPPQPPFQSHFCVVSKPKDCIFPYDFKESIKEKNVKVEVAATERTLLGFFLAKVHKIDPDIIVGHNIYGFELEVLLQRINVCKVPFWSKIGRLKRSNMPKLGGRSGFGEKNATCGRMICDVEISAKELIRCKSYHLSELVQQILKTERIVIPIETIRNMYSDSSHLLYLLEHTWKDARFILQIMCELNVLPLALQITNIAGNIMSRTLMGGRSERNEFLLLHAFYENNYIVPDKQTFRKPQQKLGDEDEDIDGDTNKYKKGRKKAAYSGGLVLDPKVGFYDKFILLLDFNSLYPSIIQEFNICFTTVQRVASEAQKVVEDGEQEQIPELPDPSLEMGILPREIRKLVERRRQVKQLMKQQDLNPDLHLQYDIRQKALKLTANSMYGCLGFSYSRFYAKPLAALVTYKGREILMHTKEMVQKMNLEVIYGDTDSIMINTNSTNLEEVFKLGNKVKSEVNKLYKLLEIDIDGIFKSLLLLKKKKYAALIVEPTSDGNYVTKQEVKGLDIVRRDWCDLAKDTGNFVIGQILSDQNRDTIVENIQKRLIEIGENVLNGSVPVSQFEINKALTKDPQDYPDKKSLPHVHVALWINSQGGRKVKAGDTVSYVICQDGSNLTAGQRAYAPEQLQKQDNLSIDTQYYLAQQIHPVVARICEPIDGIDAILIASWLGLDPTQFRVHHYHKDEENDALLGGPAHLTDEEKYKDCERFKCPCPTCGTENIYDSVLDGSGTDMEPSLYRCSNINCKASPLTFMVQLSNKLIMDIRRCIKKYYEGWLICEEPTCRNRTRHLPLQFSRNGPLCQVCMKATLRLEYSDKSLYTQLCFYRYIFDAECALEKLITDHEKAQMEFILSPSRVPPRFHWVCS
Method in brief: as §1

Sequence of human pol δ (P28340 whole entry): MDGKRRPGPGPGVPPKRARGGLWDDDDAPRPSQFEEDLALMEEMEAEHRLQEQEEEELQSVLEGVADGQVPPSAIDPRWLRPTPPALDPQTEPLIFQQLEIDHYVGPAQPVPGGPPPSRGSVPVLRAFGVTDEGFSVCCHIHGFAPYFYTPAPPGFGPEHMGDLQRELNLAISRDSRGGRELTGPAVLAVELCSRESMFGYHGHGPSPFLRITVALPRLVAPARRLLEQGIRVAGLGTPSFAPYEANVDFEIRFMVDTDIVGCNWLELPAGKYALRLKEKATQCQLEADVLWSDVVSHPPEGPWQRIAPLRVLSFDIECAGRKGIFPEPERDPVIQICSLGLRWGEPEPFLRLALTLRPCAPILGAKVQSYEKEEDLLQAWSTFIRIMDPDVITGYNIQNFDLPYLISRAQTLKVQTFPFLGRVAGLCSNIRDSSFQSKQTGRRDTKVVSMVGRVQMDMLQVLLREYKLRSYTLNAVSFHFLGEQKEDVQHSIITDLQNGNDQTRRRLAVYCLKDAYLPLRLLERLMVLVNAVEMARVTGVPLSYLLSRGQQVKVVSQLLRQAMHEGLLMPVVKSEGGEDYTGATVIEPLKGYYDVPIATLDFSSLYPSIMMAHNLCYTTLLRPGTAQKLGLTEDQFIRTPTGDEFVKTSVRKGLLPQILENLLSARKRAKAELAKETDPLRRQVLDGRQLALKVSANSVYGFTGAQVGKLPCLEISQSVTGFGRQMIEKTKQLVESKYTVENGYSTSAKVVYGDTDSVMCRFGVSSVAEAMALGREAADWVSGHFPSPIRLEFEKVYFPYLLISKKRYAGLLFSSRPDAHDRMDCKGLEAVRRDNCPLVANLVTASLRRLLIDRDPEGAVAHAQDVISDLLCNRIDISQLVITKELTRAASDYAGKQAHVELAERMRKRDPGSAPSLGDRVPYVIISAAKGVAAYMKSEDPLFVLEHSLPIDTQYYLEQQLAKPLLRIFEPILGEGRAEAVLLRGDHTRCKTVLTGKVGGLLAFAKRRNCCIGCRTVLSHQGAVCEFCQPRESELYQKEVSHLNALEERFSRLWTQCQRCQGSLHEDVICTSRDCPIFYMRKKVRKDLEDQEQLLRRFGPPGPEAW
Sequence of human pol η (Q9Y253 whole entry): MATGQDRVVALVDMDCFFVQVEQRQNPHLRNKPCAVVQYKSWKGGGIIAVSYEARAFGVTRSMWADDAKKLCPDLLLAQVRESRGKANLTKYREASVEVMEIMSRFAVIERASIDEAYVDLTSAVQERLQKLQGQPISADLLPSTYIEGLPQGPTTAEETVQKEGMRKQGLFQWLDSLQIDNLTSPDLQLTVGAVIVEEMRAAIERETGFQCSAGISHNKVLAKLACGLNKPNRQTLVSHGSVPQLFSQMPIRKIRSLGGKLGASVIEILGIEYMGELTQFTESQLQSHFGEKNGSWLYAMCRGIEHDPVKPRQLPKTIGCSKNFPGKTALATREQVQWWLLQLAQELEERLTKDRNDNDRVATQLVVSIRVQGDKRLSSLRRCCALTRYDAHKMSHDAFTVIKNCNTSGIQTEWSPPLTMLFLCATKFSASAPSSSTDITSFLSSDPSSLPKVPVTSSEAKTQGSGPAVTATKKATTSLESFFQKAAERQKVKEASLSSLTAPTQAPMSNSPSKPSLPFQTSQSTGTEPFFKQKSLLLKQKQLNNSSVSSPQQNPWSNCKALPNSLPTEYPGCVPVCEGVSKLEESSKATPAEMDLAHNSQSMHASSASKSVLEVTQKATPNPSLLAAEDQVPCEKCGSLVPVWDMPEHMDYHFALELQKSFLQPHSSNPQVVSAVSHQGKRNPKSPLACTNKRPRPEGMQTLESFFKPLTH
Sequence of human pol λ (full-length, residues 1–575) (Q9UGP5 whole entry, the tested form may be a part): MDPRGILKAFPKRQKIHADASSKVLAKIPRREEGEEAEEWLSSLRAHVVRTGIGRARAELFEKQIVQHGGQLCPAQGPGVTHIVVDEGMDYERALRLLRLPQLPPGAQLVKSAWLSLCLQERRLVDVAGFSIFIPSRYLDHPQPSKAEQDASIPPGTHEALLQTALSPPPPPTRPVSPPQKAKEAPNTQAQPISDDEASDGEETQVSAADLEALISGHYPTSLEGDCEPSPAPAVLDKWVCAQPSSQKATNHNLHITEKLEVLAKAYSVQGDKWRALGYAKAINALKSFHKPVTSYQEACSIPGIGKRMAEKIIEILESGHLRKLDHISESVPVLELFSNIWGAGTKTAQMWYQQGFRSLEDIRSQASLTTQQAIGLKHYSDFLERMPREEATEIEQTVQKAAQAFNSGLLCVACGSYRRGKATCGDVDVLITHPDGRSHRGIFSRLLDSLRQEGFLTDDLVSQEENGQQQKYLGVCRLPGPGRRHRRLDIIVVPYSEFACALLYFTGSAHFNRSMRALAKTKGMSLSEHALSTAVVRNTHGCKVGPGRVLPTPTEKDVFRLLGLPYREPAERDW
Sequence of mouse pol ι (Q6R3M4 whole entry): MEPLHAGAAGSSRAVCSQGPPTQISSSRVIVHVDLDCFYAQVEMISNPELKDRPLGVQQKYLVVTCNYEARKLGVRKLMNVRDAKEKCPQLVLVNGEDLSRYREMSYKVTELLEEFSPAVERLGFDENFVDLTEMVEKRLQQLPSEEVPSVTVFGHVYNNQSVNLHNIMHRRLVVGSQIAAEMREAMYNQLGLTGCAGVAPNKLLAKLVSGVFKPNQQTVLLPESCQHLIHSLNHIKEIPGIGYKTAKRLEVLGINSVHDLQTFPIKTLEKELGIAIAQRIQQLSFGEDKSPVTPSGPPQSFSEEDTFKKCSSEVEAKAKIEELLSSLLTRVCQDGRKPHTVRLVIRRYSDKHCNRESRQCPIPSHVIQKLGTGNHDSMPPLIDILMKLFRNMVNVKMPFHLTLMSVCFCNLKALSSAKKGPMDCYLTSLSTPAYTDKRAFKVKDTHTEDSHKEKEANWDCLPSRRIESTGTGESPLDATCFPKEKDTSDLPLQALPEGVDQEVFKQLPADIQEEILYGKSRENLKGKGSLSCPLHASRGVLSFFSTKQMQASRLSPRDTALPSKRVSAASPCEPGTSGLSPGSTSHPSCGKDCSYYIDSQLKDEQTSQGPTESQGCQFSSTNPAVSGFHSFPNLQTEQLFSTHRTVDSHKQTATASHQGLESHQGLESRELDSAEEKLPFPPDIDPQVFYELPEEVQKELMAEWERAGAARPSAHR
Sequence of Taq pol (P19821 whole entry): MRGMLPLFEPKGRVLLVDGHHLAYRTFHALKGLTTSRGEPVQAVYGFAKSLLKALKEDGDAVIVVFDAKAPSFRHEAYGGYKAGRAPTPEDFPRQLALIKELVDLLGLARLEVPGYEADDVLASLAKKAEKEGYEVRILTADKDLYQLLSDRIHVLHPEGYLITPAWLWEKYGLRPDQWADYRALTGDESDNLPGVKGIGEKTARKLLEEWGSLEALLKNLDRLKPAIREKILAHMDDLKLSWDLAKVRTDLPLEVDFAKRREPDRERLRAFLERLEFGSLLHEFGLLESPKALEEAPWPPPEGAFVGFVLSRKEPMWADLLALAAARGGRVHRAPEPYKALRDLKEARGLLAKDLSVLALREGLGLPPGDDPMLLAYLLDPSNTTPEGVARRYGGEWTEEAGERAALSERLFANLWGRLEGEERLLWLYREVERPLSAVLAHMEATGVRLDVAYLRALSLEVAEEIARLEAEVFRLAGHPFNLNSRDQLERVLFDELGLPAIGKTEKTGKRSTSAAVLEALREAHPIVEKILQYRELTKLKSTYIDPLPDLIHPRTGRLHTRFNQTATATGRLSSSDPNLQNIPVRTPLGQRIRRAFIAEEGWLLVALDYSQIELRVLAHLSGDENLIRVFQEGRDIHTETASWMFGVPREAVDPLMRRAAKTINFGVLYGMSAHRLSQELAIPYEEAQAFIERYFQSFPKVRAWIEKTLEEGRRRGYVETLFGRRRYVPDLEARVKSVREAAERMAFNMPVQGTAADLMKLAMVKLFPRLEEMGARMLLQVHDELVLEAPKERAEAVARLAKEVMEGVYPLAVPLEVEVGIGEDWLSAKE
Sequence of Klenow fragment of E. coli pol I (P00582 324-928): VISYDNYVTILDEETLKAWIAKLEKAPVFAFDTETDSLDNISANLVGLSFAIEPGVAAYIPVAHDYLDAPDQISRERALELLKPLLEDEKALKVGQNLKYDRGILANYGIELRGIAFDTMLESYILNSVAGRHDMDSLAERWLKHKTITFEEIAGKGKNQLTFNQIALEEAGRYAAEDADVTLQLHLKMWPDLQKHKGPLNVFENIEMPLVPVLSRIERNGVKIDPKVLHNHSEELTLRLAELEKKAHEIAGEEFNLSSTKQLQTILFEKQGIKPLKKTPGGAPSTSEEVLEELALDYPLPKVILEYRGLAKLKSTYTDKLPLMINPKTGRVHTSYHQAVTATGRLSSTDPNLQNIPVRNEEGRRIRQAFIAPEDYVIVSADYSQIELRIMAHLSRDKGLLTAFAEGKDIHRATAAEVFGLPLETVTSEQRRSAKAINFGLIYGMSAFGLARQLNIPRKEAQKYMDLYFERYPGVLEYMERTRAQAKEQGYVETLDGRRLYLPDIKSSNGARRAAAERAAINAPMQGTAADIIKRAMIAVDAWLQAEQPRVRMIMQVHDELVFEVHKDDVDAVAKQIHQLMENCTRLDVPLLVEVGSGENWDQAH
Sequence of T4 polynucleotide kinase (P06855 whole entry): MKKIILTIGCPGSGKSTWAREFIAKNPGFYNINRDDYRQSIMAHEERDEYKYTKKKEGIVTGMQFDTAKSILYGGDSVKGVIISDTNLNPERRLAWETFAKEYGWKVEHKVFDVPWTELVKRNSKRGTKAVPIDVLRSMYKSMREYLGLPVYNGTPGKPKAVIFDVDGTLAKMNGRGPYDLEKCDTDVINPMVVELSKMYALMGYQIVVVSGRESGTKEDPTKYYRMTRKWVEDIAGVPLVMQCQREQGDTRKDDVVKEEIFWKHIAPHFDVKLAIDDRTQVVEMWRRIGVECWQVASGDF

## O=C(OC[C@H]1O[C@@H](OC(=O)c2cc(O)c(O)c(O)c2)[C@H](OC(=O)c2cc(O)c(O)c(O)c2)[C@@H](OC(=O)c2cc(O)c(O)c(O)c2)[C@@H]1OC(=O)c1cc(O)c(O)c(O)c1)c1cc(O)c(O)c(O)c1 [PGG, 1,2,3,4,6-penta-O-galloyl-β-D-glucose]
[1]
  Mode of Inhibition, Beta-secretase: Non-competitive for Rh-EVNLDAEFK-Quencher
[1]; read-out: IC50, Beta-secretase
  IC50: 3.76 µM
[1]; read-out: Ki, Beta-secretase
  Ki: 5.13 µM
[2]; 100 and 1,000 nM PGG, Fig. 1C
  effect on pol δ activity: significantly inhibit
[2]; IC50, pol δ, range stated for replicative pols (α, δ and ε) together
  IC50: < 0.1 µM and 0.013 to 0.066 µM
[3]
  effect on T4 polynucleotide kinase activity: did not suppress
[4]
  effect on human topoisomerase II activity: did not suppress
[5]
  effect on Taq pol activity: not influenced
[6]
  IC50: 73.1 µM
[7]
  inhibition of del-1 pol λ activity: dose-dependently inhibited
[8]
  effect on Klenow fragment of E. coli pol I activity: not influenced
[9]
  effect on pol λ activity: not affected; also recorded: not sensitive
[10]
  IC50: 0.03 to 0.045 µM
[10]; 100 and 1,000 nM PGG, Fig. 1C
  effect on pol ι activity: significantly inhibit
[11]
  effect on human topoisomerase I activity: did not suppress
[12]
  IC50: 3.2 µM
[13]
  IC50: 0.03 to 0.045 µM
[13]; 100 and 1,000 nM PGG, Fig. 1C
  effect on pol η activity: significantly inhibit
[14]; 5 nM PGG
  apparent Vmax of pol α, DNA template-primer, decreased to: 32.2%
[14]; 10 nM PGG
  apparent Vmax of pol α, DNA template-primer, decreased to: 18.9%
[14]; 15 nM PGG
  apparent Vmax of pol α, DNA template-primer, decreased to: 13.6%
[14]; 15 nM PGG (29.2 without PGG)
  apparent Vmax of pol α for the dNTP substrate: 3.77 pmol/h
[14]; 100 and 1,000 nM PGG, Fig. 1C
  effect on pol α activity: significantly inhibit
[14]; IC50, pol α, poly(dA)/oligo(dT)18 and dTTP, 0.05 unit enzyme
  IC50: 0.013 µM
[14]; for the DNA template-primer
  Ki: 0.0025 µM
[14]; for the dNTP substrate
  Ki: 0.0022 µM
[14]; Lineweaver-Burk plots
  Mode of Inhibition, pol α, DNA template-primer: Non-competitive for DNA template-primer
  Mode of Inhibition, pol α, dNTP: Non-competitive for dNTP
[14]; PGG 10 and 100 nM, supplemental Table S1
  effect of 0.05% NP-40 on the inhibitory effect on pol α: not reversed
[14]; poly(rC) 50 μM, BSA 200 μg/ml
  effect of poly(rC) or BSA on the inhibitory effect on pol α: neither poly(rC) nor BSA influenced

From paper PMC2943143 (Biochemical pharmacology, 2010)
